Laboratory results as given in ChEMBL document CHEMBL4665743, “Labdane-Type Diterpenes from the Aerial Parts of Rydingia persica: Their Absolute Configurations and Protective Effects on LPS-Induced Inflammation in Keratinocytes” (2020).

Key:
Type in all cases: functional
[1] = tested on: HaCaT; test: Anti-inflammatory activity in human HaCaT cells assessed as inhibition of LPS-induced IL-6 production at 12.5 uM after 24 hrs by ELISA relative to LPS alone
Outline: (§1)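 HaCaT keratinocytes (DMEM, 4 g/L glucose, 10% FBS, 1% pen-strep) seeded 5 × 10^3 cells/well and allowed to adhere 24 h. Compounds added for 1 h alone, then with E. coli LPS (5 μg/mL) for 24 h. IL-6 or TNF-α measured in supernatants by ELISA (pg/mL) and expressed as % inhibition vs LPS alone. Indomethacin 10 μM served as reference. Mean ± SEM, n = 3.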

[2] = tested on: HaCaT; test: Anti-inflammatory activity in human HaCaT cells assessed as inhibition of LPS-induced IL-6 production at 25 uM after 24 hrs by ELISA relative to LPS alone; outline: as §1
[3] = tested on: HaCaT; test: Anti-inflammatory activity in human HaCaT cells assessed as inhibition of LPS-induced IL-6 production at 50 uM after 24 hrs by ELISA relative to LPS alone; outline: as §1
[4] = tested on: HaCaT; test: Anti-inflammatory activity in human HaCaT cells assessed as inhibition of LPS-induced TNF-alpha production at 50 uM after 24 hrs by ELISA relative to LPS alone; outline: as §1
[5] = tested on: HaCaT; test: Anti-inflammatory activity in human HaCaT cells assessed as inhibition of LPS-induced TNF-alpha production at 25 uM after 24 hrs by ELISA relative to LPS alone; outline: as §1
[6] = tested on: HaCaT; test: Anti-inflammatory activity in human HaCaT cells assessed as inhibition of LPS-induced TNF-alpha production at 12.5 uM after 24 hrs by ELISA relative to LPS alone; outline: as §1
[7] = tested on: HaCaT; test: Anti-inflammatory activity in human HaCaT cells assessed as inhibition of LPS-induced nitrotyrosine production at 50 uM after 24 hrs by FACS analysis relative to LPS alone
Outline: (§2)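 Cells were HaCaT seeded at 5 × 10^3 cells/well and pretreated with compound 1 h, then exposed to LPS (5 μg/mL) for 24 h. They were collected, PBS-washed, fixed 20 min and permeabilized 30 min, then stained 1 h with anti-nitrotyrosine antibody plus fluorescent secondary. Fluorescence was read by flow cytometry and expressed as % inhibition vs LPS alone. Mean ± SEM, n = 3.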

[8] = tested on: HaCaT; test: Anti-inflammatory activity in human HaCaT cells assessed as inhibition of LPS-induced nitrotyrosine production at 25 uM after 24 hrs by FACS analysis relative to LPS alone; outline: as §2
[9] = tested on: HaCaT; test: Anti-inflammatory activity in human HaCaT cells assessed as inhibition of LPS-induced nitrotyrosine production at 12.5 uM after 24 hrs by FACS analysis relative to LPS alone; outline: as §2
[10] = tested on: HaCaT; test: Anti-inflammatory activity in human HaCaT cells assessed as inhibition of LPS-induced claudin-1 expression at 50 uM after 24 hrs by FACS analysis (rvb = 31.19 +/- 0.77)
[11] = tested on: HaCaT; test: Anti-inflammatory activity in human HaCaT cells assessed as inhibition of LPS-induced claudin-1 expression at 25 uM after 24 hrs by FACS analysis (rvb = 31.19 +/- 0.77)
[12] = tested on: HaCaT; test: Anti-inflammatory activity in human HaCaT cells assessed as inhibition of LPS-induced claudin-1 expression at 12.5 uM after 24 hrs by FACS analysis (rvb = 31.19 +/- 0.77)
[13] = tested on: HaCaT; test: Anti-inflammatory activity in human HaCaT cells assessed as inhibition of LPS-induced occluding expression at 50 uM after 24 hrs by FACS analysis (rvb = 30.17 +/- 5.98)
[14] = tested on: HaCaT; test: Anti-inflammatory activity in human HaCaT cells assessed as inhibition of LPS-induced occluding expression at 25 uM after 24 hrs by FACS analysis (rvb = 30.17 +/- 5.98)
[15] = tested on: HaCaT; test: Anti-inflammatory activity in human HaCaT cells assessed as inhibition of LPS-induced occluding expression at 12.5 uM after 24 hrs by FACS analysis (rvb = 30.17 +/- 5.98)
[16] = tested on: HaCaT; test: Anti-inflammatory activity in human HaCaT cells assessed as inhibition of LPS-induced IL-6 production at 10 uM after 24 hrs by ELISA relative to LPS alone; outline: as §1
[17] = tested on: HaCaT; test: Anti-inflammatory activity in human HaCaT cells assessed as inhibition of LPS-induced TNF-alpha production at 10 uM after 24 hrs by ELISA relative to LPS alone; outline: as §1

SMILES | inhibition at 12.5 µM [1] [%] | inhibition at 25 µM [2] [%] | inhibition at 50 µM [3] [%] | inhibition at 50 µM [4] [%] | inhibition at 25 µM [5] [%] | inhibition at 12.5 µM [6] [%] | inhibition at 50 µM [7] [%] | inhibition at 25 µM [8] [%] | inhibition at 12.5 µM [9] [%] | Flu intensity [10] | Flu intensity [11] | Flu intensity [12] | Flu intensity [13] | Flu intensity [14] | Flu intensity [15] | inhibition at 10 µM [16] [%] | inhibition at 10 µM [17] [%]
CC(=O)OC[C@@]1(C)[C@H](O)CC[C@]2(C)C(CCc3ccoc3)=C(C)C(=O)C[C@@H]12 | 66.5 | 67 | 73.5 | 44 | 25 | 0 | 58.3 | 44 | 0 | 17.12 | 14.18 | 6.86 | 31.34 | 19.18 | 13.27 |  | 
CC1=C(CCc2ccoc2)[C@@]2(C)CC[C@@H](O)C(C)(C)[C@@H]2[C@H](O)C1=O | 65.5 | 69 | 81 | 68 | 68 | 39.5 | 56 | 40 | 5 | 34.97 | 23.72 | 12.24 | 31.92 | 21.1 | 18.52 |  | 
CC(=O)OC[C@@]1(C)[C@H](O)CC[C@]2(C)C(CCC3=CC(O)OC3=O)=C(C)C(=O)C[C@@H]12 (some centres not stated) | 44.5 | 49.5 | 73.5 | 56.5 | 47.5 | 35 | 61.7 | 43 | 3.67 | 34.13 | 20.73 | 14.41 | 32.25 | 21.77 | 12.54 |  | 
C[C@@H]1C(=O)C[C@H]2C(C)(C)[C@H](O)CC[C@]2(C)[C@@]1(O)CCc1ccoc1 | 48 | 64.5 | 69.5 | 65 | 62.5 | 37 | 46.3 | 30.5 | 6.33 | 36.5 | 30.04 | 19.29 | 32.27 | 24.34 | 17.8 |  | 
CO[C@@H]1C[C@]2(CC[C@@]3(O2)[C@H](C)C(=O)C[C@H]2C(C)(C)[C@H](O)CC[C@@]23C)CO1 | 63 | 71.5 | 76.5 | 68 | 62.5 | 44 | 39.3 | 21 | 0 | 33.58 | 22.52 | 13.55 | 24.77 | 18.59 | 8.82 |  | 
COc1ccc2c(c1)c(CC(=O)O)c(C)n2C(=O)c1ccc(Cl)cc1 [INDOMETHACIN] |  |  |  |  |  |  |  |  |  |  |  |  |  |  |  | 88.5 | 77
CC(=O)O[C@@H]1CC[C@@]2(C)[C@@H](C(=O)[C@H](O)[C@@H](C)[C@]2(O)CCc2ccoc2)C1(C)C | 73.5 | 77 | 80.5 | 68 | 62 | 15.6 | 56.3 | 42.7 | 9 | 26.08 | 16.35 | 14.96 | 22.88 | 16.06 | 10.89 |  | 
CO[C@@H]1C[C@@]2(CC[C@@]3(O2)[C@H](C)C(=O)C[C@H]2C(C)(C)[C@H](O)CC[C@@]23C)C(=O)O1 | 75 | 75.5 | 76.5 | 56.5 | 50.5 | 41.5 | 57.5 | 40 | 14.3 | 32.36 | 24.86 | 8.09 | 25.11 | 18.73 | 9.09 |  | 
COC1C=C(CCC2=C(C)C(=O)C[C@H]3C(C)(C)[C@H](O)CC[C@]23C)C(=O)O1 (some centres not stated) | 65.5 | 74 | 74.5 | 72 | 68 | 52 | 59.3 | 29.5 | 0.5 | 27.21 | 20.46 | 16.74 | 34.73 | 22.64 | 18.46 |  | 
CC1=C(CCC2=CC(O)OC2=O)[C@@]2(C)CC[C@@H](O)C(C)(C)[C@@H]2CC1=O (some centres not stated) | 56 | 70.5 | 76 | 73.5 | 70.5 | 68 | 58.7 | 37 | 30 | 22.83 | 13.14 | 5.01 | 25.71 | 13.83 | 10.27 |  | 
CO[C@H]1C[C@]2(CC[C@@]3(O2)[C@H](C)C(=O)[C@@H](O)[C@H]2C(C)(C)[C@H](O)CC[C@@]23C)CO1 | 38.5 | 68.5 | 78 | 65 | 55 | 44 | 38 | 15 | 0 | 31.45 | 22.27 | 14.39 | 35.8 | 23.48 | 18.89 |  | 
